Common to all, as to format: binding
In test [1] the target is T1, BLVRB (biliverdin reductase B) (Homo sapiens, UniProt P30043).
T1 sequence (P30043 1-206): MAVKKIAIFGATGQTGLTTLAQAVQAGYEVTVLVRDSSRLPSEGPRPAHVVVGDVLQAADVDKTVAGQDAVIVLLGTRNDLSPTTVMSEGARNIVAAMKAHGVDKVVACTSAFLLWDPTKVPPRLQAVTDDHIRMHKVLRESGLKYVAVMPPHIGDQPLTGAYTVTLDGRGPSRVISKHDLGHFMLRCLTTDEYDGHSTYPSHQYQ
In words: NMR titration.

In test [2] the target is T1, BLVRB (biliverdin reductase B). In words: isothermal titration calorimetry. On the technique in general: ITC needs no label: the signal is the heat of the interaction.
Test [3] concerns the target T2, BLVRB (biliverdin reductase B) (Homo sapiens, UniProt P30043, R78A).
T2 sequence (P30043 1-206 R78A): T1 sequence (P30043 1-206) with R78A
In words: isothermal titration calorimetry. The procedure, abridged: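 Human BLVRB (R78A mutant) expressed in E. coli BL21/DE3 with a cleavable N-terminal His-tag, Ni-purified under denaturing conditions, refolded by dialysis, tag removed, then gel-filtered. ITC used 100 μM enzyme in the cell, titrated with reduced or oxidized coenzyme (freshly prepared) at 1 mM. Buffer was 50 mM Bis–Tris pH 6.5, 50 mM NaCl, 1 mM DTT, at 20 °C. Runs were done in duplicate.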

Usually Kd stands for the constant that tells how readily two partners part at equilibrium. High values mean lower affinity, low ones higher affinity.

Numbering of substitutions follows the chain as printed.

On to `Cc1cc2nc3c(=O)[nH]c(=O)nc-3n(C[C@H](O)[C@H](O)[C@H](O)COP(=O)(O)OP(=O)(O)OC[C@H]3O[C@@H](n4cnc5c(N)ncnc54)[C@H](O)[C@@H]3O)c2cc1C` [FAD], for which the Kd in test [1] was 590 ± 80 µM.

In test [2], `NC(=O)C1=CN([C@@H]2O[C@H](COP(=O)(O)OP(=O)(O)OC[C@H]3O[C@@H](n4cnc5c(N)ncnc54)[C@H](OP(=O)(O)O)[C@@H]3O)[C@@H](O)[C@H]2O)C=CC1` [NADPH] gave a Kd of 0.3 ± 0.2 µM. In the case of `NC(=O)c1ccc[n+]([C@@H]2O[C@H](COP(=O)(O)OP(=O)(O)OC[C@H]3O[C@@H](n4cnc5c(N)ncnc54)[C@H](OP(=O)(O)O)[C@@H]3O)[C@@H](O)[C@H]2O)c1` [NADP^+], the Kd in test [3] was 2.8 ± 0.2 µM; in test [2], 0.4 ± 0.2 µM.
